Assay results of several laboratories.
Each line is one published result; the experiments were not run side by side.
Target: Tyrosine-protein kinase Srms (SRMS, Homo sapiens, UniProt Q9H3Y6)

With `COc1ncccc1-c1cnn2ccc(N3CCN(C(=O)OC(C)C)CC3)nc12` the remaining binding was 78% (binding; competition with immobilised ligand; 1 µM).
The remaining binding of `Cn1cncc1[C@@](O)(COc1ccc(C#N)cc1-c1ccc(OC(F)(F)F)cc1)c1ccc(C#N)cc1` is reported as 100% (cell-free assay; competition with immobilised ligand; 1 µM).
The remaining signal of `O=c1[nH]c2ccccc2n1C1CCN(Cc2ccc(-c3[nH]c4cc5ncnc5cc4nc3-c3ccccc3)cc2)CC1` is reported as 93.1% (cell-free assay; 0.5 µM).
With `Cn1cc(-c2cc(F)cc(N3CCn4c(cc5c4CCCC5)C3=O)c2CO)cc(Nc2ccc(N3CCN(C4COC4)CC3)cn2)c1=O` the inhibition was 17% (enzyme activity; inhibitor; 0.1 µM).
`Nc1ncc(-c2nc(N3CCOCC3)nc(N3CCOCC3)n2)c(C(F)F)n1` gave a remaining binding of 88% (cell-free assay; competition with immobilised ligand; 10 µM).
`Cn1cc(-c2cccc(N3CCc4c(sc5c4CC(C)(C)C5)C3=O)c2CO)cc(Nc2ccncn2)c1=O` has an inhibition of -3% (enzyme activity; inhibitor; 1 µM).
The remaining binding of `Cc1nn(C)cc1-c1nc2c(N3CCN(Cc4ccc(Cl)cc4)CC3)c(Cl)cnc2[nH]1` is reported as 100% (binding; competition with immobilised ligand; 1 µM).
For `N#CC1(c2ccccn2)CCN(Cc2cc(C(=O)O)c(=O)n3ccccc23)CC1`, the remaining binding was 93% (cell-free assay; competition with immobilised ligand; 1 µM).
